Calls of active or inactive are those of the source. The calls are words filed in the database; no cut-off is given here.
Columns and labels:
Cannabinoid receptor 1 [1] = target: T1, Cannabinoid receptor 1 (Homo sapiens, UniProt P21554); assay: Antagonist activity at N-terminal tagged human CB1 receptor transfected with HEK293 cells assessed as forskolin-stimulated cAMP level in presence of CP55940 by BRET assay; assay type: functional, cell-based
In short: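 HEK293 cells stably expressing hCB1 (3HA-tagged at Otago, untagged at RTI) are transiently transfected with the CAMYEL BRET cAMP sensor. Cells are serum-starved 30 min and given 5 μM coelenterazine H final. Compound dilutions are added together with 5 μM forskolin and 1 μM CP55,940. BRET (460/535) is read for about 20 min at 37 °C.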

[2] = Metabolic stability in rat liver microsomes assessed as half life in presence of NADPH measured upto 45 mins by LC-MS/MS analysis; assay type: ADME, Microsome; conditions: 0.75 h
In short: (§1)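 Rat liver microsomes (0.5 mg/mL protein) in 100 mM potassium phosphate, pH 7.4, at 37 °C with 1 mM NADPH. Samples were taken at 0, 5, 15, 30 and 45 min, quenched with acetonitrile and analysed by LC/MS/MS. Half-life and clearance were derived from two independent experiments in duplicate.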

Cannabinoid receptor 1 [3] = target: T1, Cannabinoid receptor 1; assay: Allosteric antagonist activity at human CB1 receptor expressed in CHO-RD-HGA16 cells overexpressing Galpha16 assessed as inhibition of CP55940-stimulated calcium mobilization incubated for 15 mins FLIPR assay; assay type: functional, cell-based
[4] = Metabolic stability in rat liver microsomes assessed as clearance in presence of NADPH measured upto 45 mins by LC-MS/MS analysis; assay type: ADME, Microsome; conditions: 0.75 h; in short: as §1
Cannabinoid receptor 1 [5] = target: T1, Cannabinoid receptor 1; assay: Agonist activity at human CB1 receptor CP55940-stimulated calcium mobilization at 10 uM incubated for 15 mins FLIPR assay relative to control; assay type: functional
[6] = target: Cannabinoid receptor 2 (Homo sapiens) (UniProt P34972); assay: Agonist activity at human CB2 receptor CP55940-stimulated calcium mobilization at 10 uM incubated for 15 mins FLIPR assay relative to control; assay type: functional
In short: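 CB2 agonist screen in CHO-RD-HGA16 cells stably expressing human CB2, loaded with Calcium 5 dye for 45 min at 37 °C. Cells were pretreated 15 min with vehicle, then the test compound was added at a single concentration. Fluorescence was read on FLIPR every 1 s for 90 s (485/525 nm). Response is expressed as % of CP55,940 Emax.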

Cannabinoid receptor 1 [7] = target: T1, Cannabinoid receptor 1; assay: Allosteric antagonist activity against human CB1 receptor expressed in HEK293 cells membrane measured after 60 mins by [35S]GTPgammaS binding assay; assay type: functional, cell membranes
In short: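 Membranes from HEK293 cells expressing hCB1 are used in assay buffer (50 mM Tris, 3 mM MgCl2, 0.2 mM EGTA, 100 mM NaCl, 1 mg/ml BSA, pH 7.4). They are preincubated 10 min, then incubated 60 min at 30 °C with 30 μM GDP, 0.1 nM [35S]GTPγS, 100 nM CP55,940 and serially diluted compound (0.1% DMSO final). Nonspecific binding is set with 30 μM unlabeled GTPγS. Reactions are filtered. Data are normalized to CP55,940 alone and fitted by 3-parameter regression; mean of ≥3 experiments in duplicate.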

[8] = target: Cannabinoid receptor 2 (Homo sapiens) (UniProt P34972); assay: Antagonist activity at human CB2 receptor CP55940-stimulated calcium mobilization incubated for 15 mins FLIPR assay; assay type: functional; set-up: concentration or dose not given beside the values
In short: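 CB2 antagonist screen in human CB2 CHO-RD-HGA16 cells loaded with Calcium 5 dye. Cells were pretreated 15 min at 37 °C with the test compound at a single concentration (10 μM), then challenged with CP55,940 at its EC80 during the FLIPR read (90 s, 485/525 nm). Response is expressed as % inhibition of the CP55,940 EC80 signal.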

Cannabinoid receptor 1 [9] = target: Cannabinoid receptor 1 (Mus musculus, UniProt P47746); assay: Allosteric antagonist activity against mouse CB1 receptor in cerebellar membranes measured after 60 mins by [35S]GTPgammaS binding assay
[10] = Cmax in Sprague-Dawley rat brain at 10 mg/kg, ip measured upto 24 hrs post dose by LC-MS/MS analysis
[11] = Tmax in Sprague-Dawley rat brain at 10 mg/kg, ip measured upto 24 hrs post dose by LC-MS/MS analysis
[12] = AUC infinity in Sprague-Dawley rat brain 10 mg/kg, ip measured upto 24 hrs post dose by LC-MS/MS analysis
[13] = Clearance in Sprague-Dawley rat plasma at 10 mg/kg, ip measured upto 24 hrs post dose by LC-MS/MS analysis
[14] = Aqueous solubility of compound; assay type: physicochemical; conditions: buffer
[15] = AUC infinity in Sprague-Dawley rat plasma 10 mg/kg, ip measured upto 24 hrs post dose by LC-MS/MS analysis
[16] = Apparent permeability across basolateral to apical side in MDCK-MDR1 cells at 10 uM measured upto 90 mins by LC-MS/MS analysis; assay type: ADME, cell-based, Canis lupus familiaris; conditions: dog, mdck-mdr1, 1.5 h
In short: (§2)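 MDCK-MDR1 cells (passage 5) were grown 3 days on polycarbonate Transwell supports and equilibrated 30 min at 37 °C in HBSS with 10 mM HEPES and 0.25% BSA, pH 7.4, before TEER was measured. Test article at 10 μM was placed in the donor chamber (apical or basolateral), with light agitation at 37 °C. Receiver samples were taken at 30, 60 and 90 min and analysed by LC-MS/MS. Papp = (dQ/dt)/(A·Ci·60). References were atenolol, propranolol and digoxin.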

[17] = Tmax in Sprague-Dawley rat plasma at 10 mg/kg, ip measured upto 24 hrs post dose by LC-MS/MS analysis
[18] = Toxicity in Sprague-Dawley rat assessed as reduction in locomotion at 10 mg/kg, ip; assay type: organism-based; conditions: in vivo
In short: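 Rats received 10 mg/kg i.p. compound or vehicle 15 min before being placed in locomotion chambers, after at least three days of handling. Locomotor activity was recorded for 30 min and analysed by two-way ANOVA.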

[19] = Plasma protein binding in rat; assay type: ADME, cell-free
[20] = Cmax in Sprague-Dawley rat plasma at 10 mg/kg, ip measured upto 24 hrs post dose by LC-MS/MS analysis
[21] = Elimination half life in Sprague-Dawley rat plasma 10 mg/kg, ip measured upto 24 hrs post dose by LC-MS/MS analysis
[22] = Apparent permeability across apical to basolateral side in MDCK-MDR1 cells at 10 uM measured upto 90 mins by LC-MS/MS analysis; assay type: ADME, cell-based, Canis lupus familiaris; conditions: dog, mdck-mdr1, 1.5 h; in short: as §2
Rattus norvegicus = assay: Attenuation of cocaine reinstatement in 7 day cocaine treated Sprague-Dawley rat assessed as reduction in cocaine seeking behaviour at 10 mg/kg, ip treated for 10 mins prior to administration of cocaine priming injection; assay type: functional, organism-based
In short: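 Male Sprague-Dawley rats (280-300 g) with jugular catheters self-administered cocaine (0.75 mg/kg/inf, FR1 raised to FR5) in 2-h sessions for 14 days, then underwent 7 days of extinction. On the test day, compound (10 mg/kg) or vehicle was given 10 min before a priming cocaine injection (10 mg/kg i.p.), and lever responding was measured.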

Cannabinoid receptor 1 (Mus musculus, UniProt P47746), sequence (P47746 whole entry): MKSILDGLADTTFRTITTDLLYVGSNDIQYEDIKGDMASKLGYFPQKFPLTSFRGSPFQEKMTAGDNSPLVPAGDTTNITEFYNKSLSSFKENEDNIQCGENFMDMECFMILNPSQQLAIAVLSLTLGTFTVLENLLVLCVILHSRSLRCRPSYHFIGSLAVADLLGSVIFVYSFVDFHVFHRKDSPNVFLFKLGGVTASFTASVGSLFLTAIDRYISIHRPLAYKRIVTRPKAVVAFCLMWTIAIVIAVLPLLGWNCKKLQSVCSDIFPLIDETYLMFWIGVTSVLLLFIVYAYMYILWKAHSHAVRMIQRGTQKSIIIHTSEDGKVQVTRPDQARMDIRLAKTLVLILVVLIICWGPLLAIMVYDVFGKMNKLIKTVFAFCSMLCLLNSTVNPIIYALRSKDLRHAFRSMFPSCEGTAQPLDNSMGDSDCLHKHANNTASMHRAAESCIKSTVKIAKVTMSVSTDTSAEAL
T1 sequence (P21554 whole entry): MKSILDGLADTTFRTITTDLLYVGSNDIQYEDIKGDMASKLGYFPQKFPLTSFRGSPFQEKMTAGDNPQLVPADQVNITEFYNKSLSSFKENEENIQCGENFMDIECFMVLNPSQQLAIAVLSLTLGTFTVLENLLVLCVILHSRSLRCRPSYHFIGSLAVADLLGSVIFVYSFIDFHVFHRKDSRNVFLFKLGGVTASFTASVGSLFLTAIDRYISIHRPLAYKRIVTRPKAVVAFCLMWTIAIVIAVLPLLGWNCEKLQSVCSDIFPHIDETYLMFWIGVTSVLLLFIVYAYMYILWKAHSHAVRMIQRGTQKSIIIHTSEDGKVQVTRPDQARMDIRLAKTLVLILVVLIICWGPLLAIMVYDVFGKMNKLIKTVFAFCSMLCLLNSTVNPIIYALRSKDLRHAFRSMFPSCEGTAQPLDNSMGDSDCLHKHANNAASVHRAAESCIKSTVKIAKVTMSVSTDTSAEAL
Cannabinoid receptor 2 (Homo sapiens), sequence (P34972 whole entry): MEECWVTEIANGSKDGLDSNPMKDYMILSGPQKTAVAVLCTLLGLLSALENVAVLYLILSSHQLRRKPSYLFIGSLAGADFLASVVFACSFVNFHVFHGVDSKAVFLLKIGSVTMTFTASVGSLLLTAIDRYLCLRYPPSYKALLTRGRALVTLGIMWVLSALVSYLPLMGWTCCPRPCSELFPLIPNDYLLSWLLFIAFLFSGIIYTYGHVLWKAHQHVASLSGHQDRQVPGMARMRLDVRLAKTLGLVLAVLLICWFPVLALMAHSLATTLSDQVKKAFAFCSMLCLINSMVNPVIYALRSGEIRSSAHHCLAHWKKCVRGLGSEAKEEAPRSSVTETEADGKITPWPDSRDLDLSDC

Row | Compound | IC50 (Cannabinoid receptor 1 [1]) [µM] | IC50 (Cannabinoid receptor 1 [3]) [µM] | Emax (Cannabinoid receptor 1 [5]) [%] | Emax [6] [%] | IC50 (Cannabinoid receptor 1 [7]) [µM] | Activity [8] [%] | also measured
1 | O=C(NCCc1cccc(C(F)(F)F)c1)Nc1ccc(Cl)cc1 | 0.676 | 0.0288 | < 30 | < 20 | 1.29 | < 35 | t1/2 [2]: 15.5 min; CLH [4]: 90 µL/min/mg
2 | O=C(NCCc1ccc([N+](=O)[O-])cc1)Nc1ccc(Cl)cc1 | 1.78 | 0.0851 | < 30 | < 20 | 2.95 | < 35 | 
3 | O=C(NCCc1ccc(F)cc1)Nc1ccc(Cl)cc1 | 1.7 | 0.105 | < 30 | < 20 | 4.37 | < 35 | IC50 (Cannabinoid receptor 1 [9]): 0.891 µM
4 | O=C(NCCc1ccccc1C(F)(F)F)Nc1ccc(Cl)cc1 | 3.24 | 0.126 | < 30 | < 20 | 4.27 | < 35 | 
5 | Cc1cccc(CCNC(=O)Nc2ccc(Cl)cc2)c1 | 0.912 | 0.0417 | < 30 | < 20 | 3.02 | < 35 | t1/2 [2]: 13.7 min; CLH [4]: 102 µL/min/mg
6 | COc1ccc(CCNC(=O)Nc2ccc(Cl)cc2)cc1OC | > 10 | 1.78 | < 30 | < 20 | > 10 | < 35 | 
7 | COc1ccc(CCNC(=O)Nc2ccc(Cl)cc2)cc1 | 4.17 | 0.214 | < 30 | < 20 | 5.62 | < 35 | IC50 (Cannabinoid receptor 1 [9]): 3.72 µM
8 | Cc1ccc(CCNC(=O)Nc2ccc(Cl)cc2)cc1 | 2.04 | 0.135 | < 30 | < 20 | 13.8 | < 35 | 
9 | CC(C)(C)c1ccc(CCNC(=O)Nc2ccc(Cl)cc2)cc1 | > 10 | 0.537 | < 30 | < 20 | > 10 | < 35 | IC50 (Cannabinoid receptor 1 [9]): > 10 µM
10 | O=C(NCCc1cccc(F)c1)Nc1ccc(Cl)cc1 | 1.35 | 0.0513 | < 30 | < 20 | 6.76 | < 35 | 
11 | O=C(NCCc1cccc(Cl)c1)Nc1ccc(Cl)cc1 | 1.51 | 0.0288 |  | < 20 | 5.13 | < 35 | Cmax [10]: 595 ng/mL; Tmax [11]: 24 min; AUC(0-inf) [12]: 1440 ng·h/mL; CL/F [13]: 241 mL/min/kg; solubility [14]: < 1 µM; t1/2 [2]: 14.9 min; AUC(0-inf) [15]: 715 ng·h/mL; Papp [16]: 21.3 10^-6 cm/s; Tmax [17]: 24 min; Activity [18]: Non-Toxic; PPB [19]: 99.6%; CLH [4]: 99.3 µL/min/mg; Cmax [20]: 288 ng/mL; half-life [21]: 37.8 min; Papp [22]: 19.2 10^-6 cm/s; Activity (Rattus norvegicus): Active
12 | Cc1cc(C)cc(CCNC(=O)Nc2ccc(Cl)cc2)c1 | 6.61 | 0.0288 |  | < 20 | 6.61 | < 35 | 
13 | COc1cccc(CCNC(=O)Nc2ccc(Cl)cc2)c1 | 7.76 | 0.447 | < 30 | < 20 | 12.3 | < 35 | 
